Vif inh = blocks HIV Vif function; AID 602346; HEK293T cells, Vif self-association by quenched fluorescence, imaging, 24 h; actives 0.35% (n = 340,000); inhibition, % at 7.49 µM; in the data active = inhibition above about 50%, passing the limit was not always enough; inconclusive = no clear call, values can overlap the other calls; inactive = below about 31%
Bfl-1 A1 inh = inhibitors of the anti-apoptotic protein A1, read as caspase activation; MEF A1-2A-BIM cells, Caspase-Glo 3/7 luminescence, 3 h; percent of clofoctol response, vehicle zero; caspase activation, % (concentration not given with the values); actives 0.066% (n = 330,000);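 active = over half of replicate activation scores above 10%, or exactly half above 10 with the replicate mean above 10; inconclusive = replicate mean below 10 yet half the replicates above 10; inactive = over half of replicates below 10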
SR-BI uptake up = SR-BI HDL lipid transfer activation | CHO ldlA[mSR-BI] cells, DiI-HDL uptake fluorescence, 3 h; 100 = double the neutral-control signal | activation, % at 12.5 µM | actives 0.096% (n = 320,000);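 active = mean replicate activation of at least 60% and every replicate at or above 60%; inconclusive = mean or all-replicate condition met, but not both; inactive = mean below 60% and not all replicates reaching 60%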
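Test system: SR-BI-overexpressing, LDLR-lacking CHO cells; Also added: labelled HDL, 10 µg/mL; Measured by: bottom-read cell fluorescence after medium removal, ex 550/em 595 nm; Timing: 3 h uptake period with compound, 37 °C; Buffer or medium: F12, 0.5% BSA, 25 mM HEPES; Doses: single compound concentration, delivered by pin transfer.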
H9c2 TAG inh = triacylglycerol accumulation inhibition | inhibition, % at 12.5 µM | actives 0.66% (n = 230,000) | AID 651582 | H9c2 cells, Nile Red lipid (TAG) fluorescence; cells loaded with 200 µM oleic acid;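 active = pattern-corrected inhibition of lipid staining of at least 50% with the nuclear-stain viability signal not falling by more than 50%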
SR-BI DiI inh = inhibitors of mouse SR-BI mediated HDL lipid uptake | ldlA[mSR-BI] CHO cells, DiI-HDL uptake fluorescence, 3 h | inhibition, % at 12.5 µM | actives 0.96% (n = 320,000);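 active = mean replicate inhibition of at least 70% and a set share of replicates each scoring 70 or more; inconclusive = meets just one of the two criteria; inactive = fails both criteria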
Target sequence (Q61009 whole entry, looked up): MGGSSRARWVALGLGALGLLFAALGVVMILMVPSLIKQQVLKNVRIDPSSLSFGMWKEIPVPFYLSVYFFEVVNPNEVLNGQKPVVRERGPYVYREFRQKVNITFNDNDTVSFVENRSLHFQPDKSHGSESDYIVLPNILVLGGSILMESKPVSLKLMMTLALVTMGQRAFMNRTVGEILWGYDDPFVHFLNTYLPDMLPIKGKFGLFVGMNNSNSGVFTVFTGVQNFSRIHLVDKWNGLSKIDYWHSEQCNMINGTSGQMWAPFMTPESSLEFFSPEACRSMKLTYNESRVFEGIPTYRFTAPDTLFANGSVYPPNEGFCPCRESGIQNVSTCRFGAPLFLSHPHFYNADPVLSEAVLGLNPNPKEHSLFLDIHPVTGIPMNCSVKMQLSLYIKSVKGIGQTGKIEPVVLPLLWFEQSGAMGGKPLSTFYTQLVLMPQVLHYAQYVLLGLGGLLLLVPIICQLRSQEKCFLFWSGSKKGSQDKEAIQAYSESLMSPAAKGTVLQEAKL
Of the large screens only hits and unclear results are named; the others gave an inactive call. Shown are actives, neighbours in structure and some others; about 1.6% of the full set was active somewhere.

CC1CC(C)CN(C(=O)c2ccc(NS(=O)(=O)c3ccc4[nH]c(=O)[nH]c4c3)cc2)C1 (configuration not stated)	none
O=[N+]([O-])c1ccc(N/N=C/c2sc(N3CCOCC3)nc2-c2ccccc2)c(S(=O)(=O)Nc2ccccc2Cl)c1	none (no result: Bfl-1 A1 inh, H9c2 TAG inh)
CCc1cccc(NC(=O)Cn2c(=O)n(CCC(=O)NCC3CCCO3)c(=O)c3cc(OC)c(OC)cc32)c1 (configuration not stated)	SR-BI uptake up 378.9 (no result: H9c2 TAG inh)
COc1ccc(NC(=O)c2cc(C)cc(C)c2)cc1[N+](=O)[O-]	SR-BI DiI inh 80
CC(=O)C1C(c2ccc(Cl)cc2)c2c(noc2C)CC1(C)O (configuration not stated)	none (no result: SR-BI uptake up, SR-BI DiI inh)
CCc1nnc(NC(=O)CCc2ccc(C)o2)s1	none (no result: H9c2 TAG inh)
C=C1CCN(C(C)C(=O)OC)S(=O)(=O)c2ccccc21 (configuration not stated)	H9c2 TAG inh 55.4
COc1ccc(-c2cc(C(F)(F)F)n3nc(C(=O)NCc4ccco4)cc3n2)cc1	none (no result: H9c2 TAG inh)
Cc1ccc(CN2CCN(Cc3ccc4cc(F)ccc4n3)CC2CCO)o1 (configuration not stated)	none (no result: SR-BI uptake up, SR-BI DiI inh)
COc1ccccc1-c1sc2cc3c(cc2c1-c1ccc(OCCN2CCCCC2)cc1)OCO3	H9c2 TAG inh 63
CC(C)C[C@H]1CN([C@@H](CC(C)C)CN2CCC[C@@H]2CN2C(=S)NC[C@@H]2Cc2ccc(O)cc2)C(=S)N1CC1CCCCC1	none (no result: Bfl-1 A1 inh, SR-BI uptake up, H9c2 TAG inh, SR-BI DiI inh)
CCN(CC)CC(=O)Nc1ccc(-c2ccc(NC(=O)CN(CC)CC)c(OC)c2)cc1OC	none
COc1cc(C(=O)Nc2cccc(-n3cnnn3)c2)cc(Cl)c1OC	none (no result: H9c2 TAG inh)
Cc1cc(N/N=C/c2c(O)ccc3ccccc23)nc(-c2ccccc2O)n1	SR-BI DiI inh 90.9 (no result: H9c2 TAG inh)
CC(C)(C)Sc1ccccc1S(=O)(=O)C(C)(C)C	none
O=C(NCc1cccc2ccccc12)c1cccs1	none
CCn1c(CCNS(=O)(=O)c2ccccc2Br)nnc1SC	Vif inh 54 (no result: SR-BI uptake up, H9c2 TAG inh, SR-BI DiI inh)
COc1ccccc1N(CC(=O)NCC1CCCO1)C(=O)CNS(=O)(=O)c1ccccc1 (configuration not stated)	none
O=C(O)c1cc(N2C(=O)C3C4C=CC(C4)C3C2=O)ccc1N1CCOCC1 (configuration not stated)	none
CC(=O)NC1=NN(C(C)=O)C(C)(c2ccc(C)o2)S1 (configuration not stated)	none
Cc1ccc(CNC(=O)C2CCC(CNS(=O)(=O)c3cccs3)CC2)cc1 (configuration not stated)	none (no result: SR-BI uptake up, H9c2 TAG inh, SR-BI DiI inh)
CCOc1ccccc1-c1nc(-c2ccc(NC(=O)Cc3ccc(OC)cc3)cc2)no1	SR-BI DiI inh 99
O=C(CSC1=NCCN1)NC12CC3CC(CC(C3)C1)C2	SR-BI DiI inh 73.2
O=C(c1ccco1)N1CCN(C(=O)C2CC2)CC1	SR-BI uptake up 67 (no result: H9c2 TAG inh)
CN(C)c1ccc(/C=C/C(=O)c2ccc3c(c2)OCO3)cc1	Vif inh active
Cc1ccc(S(=O)(=O)N2CCOCC2)cc1C(=O)N1CCC(Cc2ccccc2)CC1	none (no result: H9c2 TAG inh)
CC1=CC(C)(C)Nc2ccc(OC(=O)CN3C(=O)c4cccc5cccc(c45)C3=O)cc21	none (no result: H9c2 TAG inh)
Cc1ccccc1NC(=O)NCc1ccccn1	none
COc1ccccc1NC(=O)c1coc(=O)c(Br)c1	none (no result: Vif inh)
CCOC(=O)c1sc(NC(=O)c2c(C)nn(Cc3ccccc3)c2C)cc1C	SR-BI DiI inh 82
O=C(Nc1cnn(Cc2ccccc2)c1)c1cc2nc(-c3ccco3)cc(C(F)(F)F)n2n1	SR-BI DiI inh 71 (no result: H9c2 TAG inh)
COc1ccc(NC(=O)Cn2nnc(-c3ccccc3NC(=O)c3cccs3)n2)cc1	none
O=C(NCc1ccco1)c1cc2nc(-c3ccc4c(c3)OCO4)cc(C(F)(F)F)n2n1	SR-BI DiI inh 72 (no result: H9c2 TAG inh)
C=CCN(c1ccccc1)S(=O)(=O)c1cccc(C(=O)Nc2ccc(N3CCOCC3)cc2)c1	SR-BI DiI inh 80 (no result: Vif inh, Bfl-1 A1 inh)
COc1ccc(N2CCC(CNC(=O)Nc3ccc(OC)cc3OC)C2)cc1 (configuration not stated)	SR-BI DiI inh 96.5 (no result: H9c2 TAG inh)
O=S(=O)(NCCN1CCCC1)c1ccc(Br)cc1	SR-BI uptake up 62.0 (no result: H9c2 TAG inh)
CCC(C)NC(=O)CSc1nnc(-c2cc(-c3ccc(C)cc3)nc3ccccc23)n1N (configuration not stated)	SR-BI DiI inh 86
Cc1ccnc(NS(=O)(=O)c2ccc(NC(=O)c3cc(=O)c4ccccc4o3)cc2)n1	none (no result: SR-BI uptake up, H9c2 TAG inh)
CCn1cc([N+](=O)[O-])c(C(=O)N2N=C(c3ccc4ccccc4c3)CC2c2cc(Br)ccc2O)n1 (configuration not stated)	H9c2 TAG inh 56.5 (no result: Vif inh)
CCc1cc2c(=O)c(-c3ccc4c(c3)OCO4)coc2c(CN(C)C)c1O	SR-BI DiI inh 79.4 (no result: H9c2 TAG inh)
O=C(O)CCC1(CCC(=O)O)CCCC(CCC(=O)O)(CCC(=O)O)C1=O	SR-BI uptake up 60.8 (no result: Bfl-1 A1 inh)
COc1cc(C(=O)NCCc2cn3ccc(C)cc3n2)cc(OC)c1OC	Vif inh 96
Cc1ccc(OCC(=O)Nc2ccc(N3CCCC3)cc2)cc1C	SR-BI DiI inh inconclusive (no result: Vif inh, H9c2 TAG inh)
COc1cccc(NC(=S)N2CCn3c(nc4ccccc43)C2)c1	none (no result: H9c2 TAG inh)
CCCCCc1ccc(-c2cn(CN3C(=O)c4ccccc4C3=O)nn2)cc1	Vif inh 65
COc1ccc(C)cc1NC(=O)c1ccc(OCc2c(C)noc2C)cc1	SR-BI DiI inh 70.8
CC1Sc2ccc(S(=O)(=O)N3CCC(C(=O)NCC(C)c4ccccc4)CC3)cc2NC1=O (configuration not stated)	SR-BI uptake up 133 (no result: H9c2 TAG inh)
COc1ccc(C(=O)c2ccc(Cl)c([N+](=O)[O-])c2)cc1	Vif inh 69, Bfl-1 A1 inh inconclusive (no result: H9c2 TAG inh)
O=C1/C(=C/c2ccco2)SC(=S)N1CCC(=O)N1CCCCC1CCO (configuration not stated)	none (no result: H9c2 TAG inh)
NC(=O)C[C@H](NC(=O)c1ccc(Cl)cc1)C(=O)OCc1ccccc1	none
CC(=O)c1ccc(Nc2nc(C(N)C3CCCCC3)cs2)cc1 (configuration not stated)	none (no result: Bfl-1 A1 inh, SR-BI uptake up, SR-BI DiI inh)
CC(C)NC(=O)C1(C)CCCN1C(=O)c1cc(C#N)cs1 (configuration not stated)	none (no result: Bfl-1 A1 inh, SR-BI uptake up, SR-BI DiI inh)
Cc1cc(=O)oc2ccc(OCC(=O)N3CCc4ccccc43)cc12	SR-BI DiI inh 77.6 (no result: Vif inh)
Cc1cc(C)c2nc(NNC(=O)c3ccc(S(=O)(=O)N4CCc5ccccc5C4)cc3)sc2c1	SR-BI DiI inh 133
COc1ccc(-c2nn(C)c(=O)c3ccccc23)cc1NC(=O)COc1ccc(C)cc1	SR-BI DiI inh 92.2 (no result: H9c2 TAG inh)
COc1cc2sc(-c3ccccc3OC)c(-c3ccc(OCCN4CCCCC4)cc3)c2cc1OC	H9c2 TAG inh 81
